Measured values: ChEMBL document CHEMBL1136746 (2003)

Experiments:
Rattus norvegicus [1] = species: Rattus norvegicus; assay: Percent Hemolysis observed in rat red blood cells when Treated with 1 mM concentration; assay type: functional
Rattus norvegicus [2] = species: Rattus norvegicus; assay: Percent Hemolysis observed in rat red blood cells when Treated with 2 mM concentration; assay type: functional
Rattus norvegicus [3] = species: Rattus norvegicus; assay: Percent Hemolysis observed in rat red blood cells when Treated with 5 mM concentration; assay type: functional
Caco-2 = assay: Apparent Permeability through Caco-2 cell monolayers (n = 4); assay type: functional, cell-based
How it was run: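 Caco-2 cells seeded on polycarbonate inserts (0.45 µm pore, 6.5 mm) and grown 21 days to differentiate; TEER >400 Ω/cm² before and after. ³H-acetylated peptide or [¹⁴C]mannitol (200 µM) added apically in HBSS/25 mM HEPES pH 7.4, 37 °C, shaken 400 rpm. Receiver chamber swapped at 30, 90, 150 min; scintillation counting. Papp averaged over four replicates.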

Row | Compound | Hemolysis (Rattus norvegicus [1]) | Hemolysis (Rattus norvegicus [2]) | Hemolysis (Rattus norvegicus [3]) | Papp (Caco-2)
1 | CCCCCCCCCCCCOS(=O)(=O)[O-].[Na+] [SODIUM LAURYL SULFATE] | 12.25% | 51.54% | 62.66% | –
2 | OC[C@@H](O)[C@@H](O)[C@H](O)[C@H](O)CO | – | – | – | 5.88 10e-6 cm s-1
